Measurements published in ChEMBL document CHEMBL1155459, “On-bead screening of a combinatorial fumaric acid derived peptide library yields antiplasmodial cysteine protease inhibitors with unusual peptide sequences” (J Med Chem, 2009).
Square brackets hold non-standard residues; d marks the D form. Peptide text beside a SMILES is read from it. * marks the point of attachment. Fumaroyl(AlaGlyPheOH) = C[C@H](NC(=O)/C=C/C(=O)*)C(=O)NCC(=O)N[C@@H](Cc1ccccc1)C(=O)O; Chg = N[C@H](C(=O)O)C1CCCCC1; Dap = NC[C@H](N)C(=O)O

Tests used:
[1] = biological target: Rhodesain (Trypanosoma brucei rhodesiense) (UniProt Q95PM0); experiment: Inhibition of Trypanosoma brucei rhodesiense rhodesain after 12 hrs by fluorescence spectroscopy-based on-bead assay; design: concentration or dose not given beside the values; conditions: concentration not given here
Sequence of Rhodesain (Trypanosoma brucei rhodesiense) (Q95PM0 1-450): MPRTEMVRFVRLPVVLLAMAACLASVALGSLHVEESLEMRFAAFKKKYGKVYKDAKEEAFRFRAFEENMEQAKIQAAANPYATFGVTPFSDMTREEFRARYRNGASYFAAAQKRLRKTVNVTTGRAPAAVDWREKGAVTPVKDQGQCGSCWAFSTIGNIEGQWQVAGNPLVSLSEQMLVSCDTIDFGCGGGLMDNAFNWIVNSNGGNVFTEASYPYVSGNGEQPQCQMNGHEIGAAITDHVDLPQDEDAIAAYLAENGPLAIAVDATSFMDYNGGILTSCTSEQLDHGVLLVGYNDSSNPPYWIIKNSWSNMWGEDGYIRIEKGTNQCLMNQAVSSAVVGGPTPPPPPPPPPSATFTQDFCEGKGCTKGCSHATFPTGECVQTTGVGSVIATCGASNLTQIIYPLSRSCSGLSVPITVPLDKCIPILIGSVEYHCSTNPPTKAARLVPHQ
Outline: (§1)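 Library members on resin (PEGA, theoretical loading 0.40 mmol/g; added as DMSO suspension, 0.64 mM final inhibitor) preincubated with enzyme 12 h, then Cbz-Phe-Arg-AMC 40 μM added; AMC release followed by fluorescence (ex 380/em 460 nm). Kinetics compared with inhibitor-free amino-PEGA resin.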

[2] = Inhibition of Plasmodium falciparum falcipain-2 after 12 hrs by fluorescence spectroscopy-based on-bead assay; design: concentration or dose not given beside the values; conditions: concentration not given here; outline: as §1

CC(C)C[C@H](NC(=O)[C@@H](NC(=O)[C@H](CCC(N)=O)NC(=O)/C=C/C(=O)NCC(=O)NCC(=O)N[C@@H](Cc1ccccc1)C(=O)O)C1CCCCC1)C(=O)N[C@H](C(N)=O)C(C)C (HELM PEPTIDE1{[O=C(/C=C/C(=O)[*:2])NCC(=O)NCC(=O)N[C@@H](Cc1ccccc1)C(=O)O].Q.[O=C([C@@H](N[*:1])C1CCCCC1)[*:2]].L.V.[am]}$$$$V2.0)
inhibition [1]: 71%
inhibition [2]: 45%

CC[C@H](C)[C@H](NC(=O)[C@H](C)NC(=O)/C=C/C(=O)N[C@@H](C)C(=O)NCC(=O)N[C@@H](Cc1ccccc1)C(=O)O)C(=O)N[C@@H](CC(C)C)C(=O)N[C@H](C(N)=O)C(C)C (HELM PEPTIDE1{[C[C@H](NC(=O)/C=C/C(=O)[*:2])C(=O)NCC(=O)N[C@@H](Cc1ccccc1)C(=O)O].A.I.L.V.[am]}$$$$V2.0)
inhibition [1]: 49%
inhibition [2]: 54%

CC[C@H](C)[C@H](NC(=O)[C@H](Cc1ccccc1)NC(=O)/C=C/C(=O)NCC(=O)NCC(=O)N[C@@H](Cc1ccccc1)C(=O)O)C(=O)N[C@@H](CC(C)C)C(=O)N[C@H](C(N)=O)C(C)C (HELM PEPTIDE1{[O=C(/C=C/C(=O)[*:2])NCC(=O)NCC(=O)N[C@@H](Cc1ccccc1)C(=O)O].F.I.L.V.[am]}$$$$V2.0)
inhibition [1]: 73%
inhibition [2]: 58%

CC[C@H](C)[C@H](NC(=O)[C@H](C)NC(=O)/C=C/C(=O)N[C@@H](C)C(=O)NCC(=O)N[C@@H](Cc1ccccc1)C(=O)O)C(=O)N[C@@H](C)C(=O)N[C@H](C(N)=O)C(C)C (HELM PEPTIDE1{[C[C@H](NC(=O)/C=C/C(=O)[*:2])C(=O)NCC(=O)N[C@@H](Cc1ccccc1)C(=O)O].A.I.A.V.[am]}$$$$V2.0)
inhibition [1]: 9%
inhibition [2]: 37%

CC[C@H](C)[C@H](NC(=O)[C@H](CCC(N)=O)NC(=O)/C=C/C(=O)NCC(=O)NCC(=O)N[C@@H](Cc1ccccc1)C(=O)O)C(=O)N[C@@H](C)C(=O)N[C@H](C(N)=O)C(C)C (HELM PEPTIDE1{[O=C(/C=C/C(=O)[*:2])NCC(=O)NCC(=O)N[C@@H](Cc1ccccc1)C(=O)O].Q.I.A.V.[am]}$$$$V2.0)
inhibition [1]: 38%
inhibition [2]: 38%

CC[C@H](C)[C@H](NC(=O)[C@H](CNC(C)=O)NC(=O)/C=C/C(=O)NCC(=O)NCC(=O)N[C@@H](Cc1ccccc1)C(=O)O)C(=O)N[C@@H](CC(C)C)C(=O)N[C@H](C(N)=O)C(C)C (HELM PEPTIDE1{[O=C(/C=C/C(=O)[*:2])NCC(=O)NCC(=O)N[C@@H](Cc1ccccc1)C(=O)O].[O=C([C@H](CN[*:3])N[*:1])[*:2]].I.L.V.[am]}|PEPTIDE2{[ac]}$PEPTIDE1,PEPTIDE2,2:R3-1:R2$$$V2.0)
inhibition [1]: 60%
inhibition [2]: 33%

CC(C)[C@H](NC(=O)[C@@H](NC(=O)[C@@H](NC(=O)[C@H](CCC(N)=O)NC(=O)/C=C/C(=O)N[C@@H](C)C(=O)NCC(=O)N[C@@H](Cc1ccccc1)C(=O)O)c1ccccc1)C(C)C)C(N)=O (HELM PEPTIDE1{[C[C@H](NC(=O)/C=C/C(=O)[*:2])C(=O)NCC(=O)N[C@@H](Cc1ccccc1)C(=O)O].Q.[Phg].V.V.[am]}$$$$V2.0)
inhibition [1]: 34%
inhibition [2]: 46%

CC(C)C[C@H](NC(=O)[C@@H](NC(=O)[C@H](CC(N)=O)NC(=O)/C=C/C(=O)NCC(=O)NCC(=O)N[C@@H](Cc1ccccc1)C(=O)O)C1CCCCC1)C(=O)N[C@H](C(N)=O)C(C)C (HELM PEPTIDE1{[O=C(/C=C/C(=O)[*:2])NCC(=O)NCC(=O)N[C@@H](Cc1ccccc1)C(=O)O].N.[O=C([C@@H](N[*:1])C1CCCCC1)[*:2]].L.V.[am]}$$$$V2.0)
inhibition [1]: 69%
inhibition [2]: 45%

CC(C)[C@H](NC(=O)[C@H](C)NC(=O)[C@@H](NC(=O)[C@H](CCC(N)=O)NC(=O)/C=C/C(=O)NCC(=O)NCC(=O)N[C@@H](Cc1ccccc1)C(=O)O)C1CCCCC1)C(N)=O (HELM PEPTIDE1{[O=C(/C=C/C(=O)[*:2])NCC(=O)NCC(=O)N[C@@H](Cc1ccccc1)C(=O)O].Q.[O=C([C@@H](N[*:1])C1CCCCC1)[*:2]].A.V.[am]}$$$$V2.0)
inhibition [1]: 31%
inhibition [2]: 40%

CC(C)C[C@H](NC(=O)[C@H](Cc1ccccc1)NC(=O)[C@H](Cc1ccccc1)NC(=O)/C=C/C(=O)NCC(=O)NCC(=O)N[C@@H](Cc1ccccc1)C(=O)O)C(=O)N[C@H](C(N)=O)C(C)C (HELM PEPTIDE1{[O=C(/C=C/C(=O)[*:2])NCC(=O)NCC(=O)N[C@@H](Cc1ccccc1)C(=O)O].F.F.L.V.[am]}$$$$V2.0)
inhibition [1]: 52%
inhibition [2]: 41%

CC(=O)NC[C@H](NC(=O)/C=C/C(=O)NCC(=O)NCC(=O)N[C@@H](Cc1ccccc1)C(=O)O)C(=O)N[C@H](C(=O)N[C@@H](C)C(=O)N[C@H](C(N)=O)C(C)C)c1ccccc1 (HELM PEPTIDE1{[O=C(/C=C/C(=O)[*:2])NCC(=O)NCC(=O)N[C@@H](Cc1ccccc1)C(=O)O].[O=C([C@H](CN[*:3])N[*:1])[*:2]].[Phg].A.V.[am]}|PEPTIDE2{[ac]}$PEPTIDE1,PEPTIDE2,2:R3-1:R2$$$V2.0)
inhibition [1]: 36%
inhibition [2]: 37%

CC[C@H](C)[C@H](NC(=O)[C@H](C)NC(=O)/C=C/C(=O)NCC(=O)NCC(=O)N[C@@H](Cc1ccccc1)C(=O)O)C(=O)N[C@@H](C)C(=O)N[C@H](C(N)=O)C(C)C (HELM PEPTIDE1{[O=C(/C=C/C(=O)[*:2])NCC(=O)NCC(=O)N[C@@H](Cc1ccccc1)C(=O)O].A.I.A.V.[am]}$$$$V2.0)
inhibition [1]: 31%
inhibition [2]: 54%

CC(C)[C@H](NC(=O)[C@H](C)NC(=O)[C@@H](NC(=O)[C@H](CC(N)=O)NC(=O)/C=C/C(=O)N[C@@H](C)C(=O)NCC(=O)N[C@@H](Cc1ccccc1)C(=O)O)C1CCCCC1)C(N)=O (HELM PEPTIDE1{[C[C@H](NC(=O)/C=C/C(=O)[*:2])C(=O)NCC(=O)N[C@@H](Cc1ccccc1)C(=O)O].N.[O=C([C@@H](N[*:1])C1CCCCC1)[*:2]].A.V.[am]}$$$$V2.0)
inhibition [1]: 36%
inhibition [2]: 45%

CC(C)[C@H](NC(=O)[C@@H](NC(=O)[C@@H](NC(=O)[C@H](Cc1ccccc1)NC(=O)/C=C/C(=O)NCC(=O)NCC(=O)N[C@@H](Cc1ccccc1)C(=O)O)c1ccccc1)C(C)C)C(N)=O (HELM PEPTIDE1{[O=C(/C=C/C(=O)[*:2])NCC(=O)NCC(=O)N[C@@H](Cc1ccccc1)C(=O)O].F.[Phg].V.V.[am]}$$$$V2.0)
inhibition [1]: 68%
inhibition [2]: 35%

CC[C@H](C)[C@H](NC(=O)[C@H](CC(N)=O)NC(=O)/C=C/C(=O)NCC(=O)NCC(=O)N[C@@H](Cc1ccccc1)C(=O)O)C(=O)N[C@H](C(=O)N[C@H](C(N)=O)C(C)C)C(C)C (HELM PEPTIDE1{[O=C(/C=C/C(=O)[*:2])NCC(=O)NCC(=O)N[C@@H](Cc1ccccc1)C(=O)O].N.I.V.V.[am]}$$$$V2.0)
inhibition [1]: 39%
inhibition [2]: 57%

CC[C@H](C)[C@H](NC(=O)[C@H](CCC(N)=O)NC(=O)/C=C/C(=O)N[C@@H](C)C(=O)NCC(=O)N[C@@H](Cc1ccccc1)C(=O)O)C(=O)N[C@@H](CC(C)C)C(=O)N[C@H](C(N)=O)C(C)C (HELM PEPTIDE1{[C[C@H](NC(=O)/C=C/C(=O)[*:2])C(=O)NCC(=O)N[C@@H](Cc1ccccc1)C(=O)O].Q.I.L.V.[am]}$$$$V2.0)
inhibition [1]: 47%
inhibition [2]: 46%

CC(C)C[C@H](NC(=O)[C@@H](NC(=O)[C@H](Cc1ccccc1)NC(=O)/C=C/C(=O)NCC(=O)NCC(=O)N[C@@H](Cc1ccccc1)C(=O)O)C1CCCCC1)C(=O)N[C@H](C(N)=O)C(C)C (HELM PEPTIDE1{[O=C(/C=C/C(=O)[*:2])NCC(=O)NCC(=O)N[C@@H](Cc1ccccc1)C(=O)O].F.[O=C([C@@H](N[*:1])C1CCCCC1)[*:2]].L.V.[am]}$$$$V2.0)
inhibition [1]: 57%
inhibition [2]: 40%

CC[C@H](C)[C@H](NC(=O)[C@H](CCC(N)=O)NC(=O)/C=C/C(=O)N[C@@H](C)C(=O)NCC(=O)N[C@@H](Cc1ccccc1)C(=O)O)C(=O)N[C@H](C(=O)N[C@H](C(N)=O)C(C)C)C(C)C (HELM PEPTIDE1{[C[C@H](NC(=O)/C=C/C(=O)[*:2])C(=O)NCC(=O)N[C@@H](Cc1ccccc1)C(=O)O].Q.I.V.V.[am]}$$$$V2.0)
inhibition [1]: 38%
inhibition [2]: 54%

CC(=O)NC[C@H](NC(=O)/C=C/C(=O)N[C@@H](C)C(=O)NCC(=O)N[C@@H](Cc1ccccc1)C(=O)O)C(=O)N[C@H](C(=O)N[C@@H](C)C(=O)N[C@H](C(N)=O)C(C)C)C1CCCCC1 ({Fumaroyl(AlaGlyPheOH)}-[Dap](Ac)[Chg]AV-NH2)
inhibition [1]: 29%
inhibition [2]: 35%

CC[C@H](C)[C@H](NC(=O)[C@H](CCC(N)=O)NC(=O)/C=C/C(=O)NCC(=O)NCC(=O)N[C@@H](Cc1ccccc1)C(=O)O)C(=O)N[C@@H](CC(C)C)C(=O)N[C@H](C(N)=O)C(C)C (HELM PEPTIDE1{[O=C(/C=C/C(=O)[*:2])NCC(=O)NCC(=O)N[C@@H](Cc1ccccc1)C(=O)O].Q.I.L.V.[am]}$$$$V2.0)
inhibition [1]: 52%
inhibition [2]: 44%

CC(C)[C@H](NC(=O)[C@@H](NC(=O)[C@H](Cc1ccccc1)NC(=O)[C@H](CC(N)=O)NC(=O)/C=C/C(=O)NCC(=O)NCC(=O)N[C@@H](Cc1ccccc1)C(=O)O)C(C)C)C(N)=O (HELM PEPTIDE1{[O=C(/C=C/C(=O)[*:2])NCC(=O)NCC(=O)N[C@@H](Cc1ccccc1)C(=O)O].N.F.V.V.[am]}$$$$V2.0)
inhibition [1]: 28%
inhibition [2]: 40%

CC(=O)NC[C@H](NC(=O)/C=C/C(=O)N[C@@H](C)C(=O)NCC(=O)N[C@@H](Cc1ccccc1)C(=O)O)C(=O)N[C@@H](Cc1ccccc1)C(=O)N[C@H](C(=O)N[C@H](C(N)=O)C(C)C)C(C)C (HELM PEPTIDE1{[C[C@H](NC(=O)/C=C/C(=O)[*:2])C(=O)NCC(=O)N[C@@H](Cc1ccccc1)C(=O)O].[O=C([C@H](CN[*:3])N[*:1])[*:2]].F.V.V.[am]}|PEPTIDE2{[ac]}$PEPTIDE1,PEPTIDE2,2:R3-1:R2$$$V2.0)
inhibition [1]: 44%
inhibition [2]: 32%

CC(C)C[C@H](NC(=O)[C@H](Cc1ccccc1)NC(=O)[C@H](Cc1ccccc1)NC(=O)/C=C/C(=O)N[C@@H](C)C(=O)NCC(=O)N[C@@H](Cc1ccccc1)C(=O)O)C(=O)N[C@H](C(N)=O)C(C)C (HELM PEPTIDE1{[C[C@H](NC(=O)/C=C/C(=O)[*:2])C(=O)NCC(=O)N[C@@H](Cc1ccccc1)C(=O)O].F.F.L.V.[am]}$$$$V2.0)
inhibition [1]: 54%
inhibition [2]: 47%
